# Experimental data published in PMC6139374 (Cell, 2018).
# “And” between values parts separate entries of the source, which are not always exact repeats. Identical values can stand only once. Where no end group is shown, it is not given here. Side-chain parts run from the residue outwards. [ ]: non-standard residue; d: D form. Dap = NC[C@H](N)C(=O)O
# B1: A16: Δ143-Akt1-pThr308 construct possessing Asp473 (protein, UniProt P31749 1-480, looked up, variant del1-143 S473D)
# RAC-alpha …: RVTMNEFEYLKLLGKGTFGKVILVKEKATGRYYAMKILKKEVIVAKDEVAHTLTENRVLQNSRHPFLTALKYSFQTHDRLCFVMEYANGGELFFHLSRERVFSEDRARFYGAEIVSALDYLHSEKNVVYRDLKLENLMLDKDGHIKITDFGLCKEGIKDGATMKTFCGTPEYLAPEVLEDNDYGRAVDWWGLGVVMYEMMCGRLPFYNQDHEKLFELILMEEIRFPRTLGPEAKSLLSGLLKKDPKQRLGGGSEDAKEIMQHRFFAGIVWQHVYEKKLSPPFKPQVTSETDTRYFDEEFTAQMITITPPDQDDSMECVDSERRPHFPQFDYSASGTA
# modifications: pThr308
# B2: GST-PDK1 (enzyme)
# chain: MARTTSQLYDAVPIQSSVVLCSCPSPSMVRTQTESSTPPGIPGGSRQGPAMDGTAAEPRPGAGSLQHAQPPPQPRKKRPEDFKFGKILGEGSFSTVVLARELATSREYAIKILEKRHIIKENKVPYVTRERDVMSRLDHPFFVKLYFTFQDDEKLYFGLSYAKNGELLKYIRKIGSFDETCTRFYTAEIVSALEYLHGKGIIHRDLKPENILLNEDMHIQITDFGTAKVLSPESKQARANSFVGTAQYVSPELLTEKSACKSSDLWALGCIIYQLVAGLPPFRAGNEYLIFQKIIKLEYDFPEKFFPKARDLVEKLLVLDATKRLGCEEMEGYGPLKAHPFFESVTWENLHQQTPPKLTAYLPAMSEDDEDCYGNYDNLLSQFGCMQVSSSSSSHSLSASDTGLPQRSGSNIEQYIHDLDSNSFELDLQFSEDEKRLLLEKQAGGNPWHQFVENNLILKMGPVDKRKGLFARRRQLLLTEGPHLYYVDPVNKVLKGEIPWSQELRPEAKNFKTFFVHTPNRTYYLMDPSGNAHKWCRKIQEVWRQRYQSHPDAAVQ
# Key:
# [1] = biological target: FL-Akt1-pThr308/pSer473 (A1) and FL-Akt1-pThr308/2pSer477,Thr479 (A6) (Homo sapiens, UniProt P31749); assay: Kinase inhibition assays with Akt inhibitors; format: biochemical; conditions: 250 μM ATP, 20 μM GSK3 peptide
# Akt1 PH domain [2] = biological target: T1, Akt1 PH domain (Homo sapiens, UniProt P31749); assay: Competition binding assay displacing fluorescein-labeled PIP3; conditions: competition with fluorescein-labeled PIP3
# Method in brief: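 Competition format: 50 nM fluorescein-labeled soluble PIP3 with 1 μM Akt PH domain and varied unlabeled soluble phosphoinositide competitor (PIP3 di-C6 or PI(3,4)P2 di-C8). Buffer was 50 mM HEPES pH 7.5, 2 mM DTT, 0.05 mg/ml ovalbumin; incubated 30 min at room temperature, then fluorescence anisotropy read. Sigmoidal fit gave IC50, converted to Ki using free labeled ligand, free PH domain and probe Kd.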
# [3] = biological target: non-C-terminally phosphorylated Akt1 (A2) (Homo sapiens, UniProt P31749); assay: Kinase assay, effect of phosphoinositides on activity; format: biochemical; conditions: 250 μM ATP, 20 μM GSK3 peptide, 10 mM MgCl2
# Method in brief: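 Also present: 250 μM ATP with 32P-γ-ATP and 20 μM biotinylated GSK3 peptide. Added either 400 μM DOPC vesicles with 5 mol% PIP3 or 20 μM soluble PI(3,4)P2 (di-C8). Product was captured on 30 kDa filters and counted by scintillation; runs done at least twice.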
# GSK3 peptide substrate = assay: Radiometric kinase assay, steady-state kinetics of semisynthetic Akt1 forms; format: biochemical; conditions: for catalytic efficiency (kcat/Km), fold lower relative to A1: compared with pThr308/pSer473 form A1; for kcat/Km, within fold of that of A2: low kcat/Km, compared with non-C-terminally phosphorylated enzyme A2
# [4] = biological target: FL-Akt1-pThr308/pSer473 (A1) (Homo sapiens, UniProt P31749); assay: Fluorescence anisotropy binding of soluble PIP3; conditions: fluorescein-labeled soluble PIP3 (di-C6), 50 nM
# Method in brief: (§1)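 Varying concentrations of semisynthetic full-length Akt1 were mixed with 50 nM fluorescein-labeled soluble PIP3 (di-C6). Buffer was 50 mM HEPES pH 7.5, 2 mM DTT, 0.05 mg/ml ovalbumin; incubated 30 min at room temperature. Fluorescence anisotropy was recorded at 23°C.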
# [5] = biological target: FL-Akt1-pThr308/non-p C tail (A2) (Homo sapiens, UniProt P31749); assay: Fluorescence anisotropy binding of soluble PIP3; conditions: stated as nearly identical to the value for A1
# Method in brief: as §1
# [6] = biological target: non-phosphorylated FL-Akt1 (A9) (Homo sapiens, UniProt P31749); assay: Fluorescence anisotropy binding of soluble PIP3; conditions: fluorescein-labeled soluble PIP3, 50 nM
# Method in brief: as §1
# [7] = biological target: FL-Akt1-pThr308, pSer477,pThr479 (A6) (Homo sapiens, UniProt P31749); assay: Fluorescence anisotropy binding of soluble PIP3
# Method in brief: as §1
# Akt1 PH domain [8] = biological target: T1, Akt1 PH domain; assay: Fluorescent binding assay of PIP3 with Mg addition; conditions: Mg addition up to 10 mM
# [9] = biological target: pSer477,pThr479 Akt1 (A6) (Homo sapiens, UniProt P31749); assay: Kinase assay, effect of PIP3 on activity; format: biochemical; conditions: addition of excess soluble PIP3
# Akt1 = Akt1 (human, UniProt P31749 1-480); assay: kinase inhibition assay
# [10] = biological target: non-C-terminally phosphorylated Akt1, C-terminally labeled with fluorescein (human) (UniProt P31749); assay: fluorescence polarisation
# T1 sequence (P31749 1-121): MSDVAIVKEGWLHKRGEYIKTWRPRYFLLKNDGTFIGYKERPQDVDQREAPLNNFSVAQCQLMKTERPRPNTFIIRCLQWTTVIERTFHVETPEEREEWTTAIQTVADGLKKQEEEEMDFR
# Chain of non-C-terminally phosphorylated Akt1 (A2) (P31749 whole entry): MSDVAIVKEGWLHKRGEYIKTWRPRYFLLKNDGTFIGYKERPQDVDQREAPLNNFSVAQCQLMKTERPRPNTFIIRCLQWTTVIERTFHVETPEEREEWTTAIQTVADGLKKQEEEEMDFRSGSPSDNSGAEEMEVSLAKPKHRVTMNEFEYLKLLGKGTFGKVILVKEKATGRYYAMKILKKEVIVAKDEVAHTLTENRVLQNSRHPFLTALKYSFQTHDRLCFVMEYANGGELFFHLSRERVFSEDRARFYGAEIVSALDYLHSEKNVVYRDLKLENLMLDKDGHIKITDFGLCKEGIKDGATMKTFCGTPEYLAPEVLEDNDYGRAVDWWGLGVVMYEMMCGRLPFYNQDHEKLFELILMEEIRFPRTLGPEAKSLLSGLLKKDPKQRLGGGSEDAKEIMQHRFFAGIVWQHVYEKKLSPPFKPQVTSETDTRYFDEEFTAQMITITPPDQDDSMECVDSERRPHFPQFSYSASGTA
# Chain of FL-Akt1-pThr308/pSer473 (A1) and FL-Akt1-pThr308/2pSer477,Thr479 (A6) (P31749 whole entry, the tested form may be a part): as the sequence (P31749 whole entry) above
# Chain of FL-Akt1-pThr308, pSer477,pThr479 (A6) (P31749 whole entry): as above
# Chain of FL-Akt1-pThr308/non-p C tail (A2) (P31749 whole entry): as above
# Chain of pSer477,pThr479 Akt1 (A6) (P31749 whole entry): as above
# Chain of Akt1 (P31749 whole entry): as above
# Chain of non-phosphorylated FL-Akt1 (A9) (P31749 whole entry): as above
# Chain of FL-Akt1-pThr308/pSer473 (A1) (P31749 whole entry): as above
molecule,measurement,setting,value
CC(C)NC[C@@H](C(=O)N1CCN(c2ncnc3c2[C@H](C)C[C@H]3O)CC1)c1ccc(Cl)cc1 [GDC0068],"apparent Ki ratio, A6 relative to A1","[1]; Ki lower for A1, higher for A6",8 fold
NC1(c2ccc(-c3nc4ccn5c(=O)[nH]nc5c4cc3-c3ccccc3)cc2)CCC1 [MK2206],sensitivity of A6 relative to A1 to the inhibitor,[1],distinct sensitivities
"CCCCCCCC(=O)OC[C@H](COP(=O)(O)O[C@H]1[C@H](O)[C@@H](O)[C@H](OP(=O)(O)O)[C@@H](OP(=O)(O)O)[C@H]1O)OC(=O)CCCCCCC [soluble PI(3,4)P2]",binding to Akt1 PH domain,Akt1 PH domain [2],high affinity
same,stimulation of enzymatic activity of A2,[3],did not stimulate
"A1: semisynthetic full-length Akt1, pThr308/pSer473","catalytic efficiency, fold larger than that of Asp473 form A4",GSK3 peptide substrate; A1 vs A4,> 100 fold and 100 fold
same,"kcat/Km, fold greater than that of A2","GSK3 peptide substrate; pThr308 set of full-length Akt1, v/[E] vs [ATP]",about 500 fold
A3: full-length Akt1 pSer473 form lacking phosphorylation at Thr308,"catalytic efficiency (kcat/Km), fold lower relative to A1",GSK3 peptide substrate,500 fold
"A4: full-length Akt1 pThr308, Asp473 form","kcat/Km, within fold of that of A2",GSK3 peptide substrate,≤ 3 fold
"A5: full-length Akt1 pThr308, triply phosphorylated C-tail form","activity, fold more active than A1",GSK3 peptide substrate; compared with pSer473 form A1,~ 2 fold
A6: full-length Akt1 pThr308 with pSer477/pThr479,"catalytic efficiency (kcat/Km), fold lower relative to A1",GSK3 peptide substrate,8 fold
"A7: full-length Akt1 pThr308, pSer477 form","kcat/Km, within fold of that of A2",GSK3 peptide substrate,≤ 3 fold
"A8: full-length Akt1 pThr308, pSer479 form as printed","kcat/Km, within fold of that of A2",GSK3 peptide substrate,≤ 3 fold
A12: R144A point mutation in the context of pSer473 Akt1,"catalytic efficiency (kcat/Km), fold lower relative to A1",GSK3 peptide substrate,~ 50 fold
"phosphatidyl inositol 3,4,5-triphosphate [soluble PIP3]",Kd,[4],~200 nM
same,Kd,[5],~200 nM
same,Kd,[6],90 nM
same,"Kd, fold greater than for A1 or A2","[7]; A6 vs A1 or A2, weakened binding",4 fold
same,Kd,"[7]; fluorescein-labeled soluble PIP3, 50 nM",800 nM
same,increase of Kd on Mg addition,Akt1 PH domain [8],~ 3 fold
same,stimulation of enzymatic activity of A2,[3],did not stimulate
same,effect on catalytic activity of A6,[9],minimally impacted
GRPRTT[Dap]([Ac-ATP‑γS])FAE [GSK3 peptide-ATP conjugate bisubstrate analog],Ki,Akt1,3.6 µM
B1,"kcat/Km, within fold of each other",GSK3 peptide substrate; Δ143-Akt1-pThr308 constructs A15-A18,≤ 3 fold
B2,Kd,[10],200 nM
